Measured values reported in ChEMBL document CHEMBL5038594, “Structural Fine-Tuning of Desmuramylpeptide NOD2 Agonists Defines Their In Vivo Adjuvant Activity” (J Med Chem, 2021).
Calls of active or inactive are those of the source. No cut-off for these calls is given here.

Columns and labels:
PBMC [1] = experiment: Immunostimulatory activity in human PBMC cells assessed as increase in LPS-induced IL-6 production at 2 uM incubated for 18 hrs by flow cytometry analysis; assay type: functional, cell-based
In short: (§1)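 Human PBMCs from healthy donors, 1 × 10^6 cells/mL in RPMI 1640 with 10% FBS, treated with 2 μM compound or 0.1% DMSO, without or with LPS 10 ng/mL, for 18 h at 37 °C. Supernatant cytokines quantified by cytometric bead array (human inflammatory panel) on a flow cytometer against recombinant standards. Four independent donors. Repeated-measures one-way ANOVA with Dunnett.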

PBMC [2] = experiment: Immunostimulatory activity in human PBMC cells assessed as increase in LPS-induced IL-8 production at 2 uM incubated for 18 hrs by flow cytometry analysis; assay type: functional, cell-based; in short: as §1
Mus musculus [3] = experiment: Immuno-adjuvant activity in NIH/OlaHsd mouse assessed as increase in ovalbumin specific […] associated IgG1 production in sera at 0.30 micromol administered subcutaneously on day 1 and as booster dose on day 21 with ovalbumin loaded neutral liposomes and measured 1 week post booster dose by ELISA; assay type: functional, organism-based; conditions: dose 0.3 µmol, time 28.0 day
In short: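 Groups of 5 female NIH/OlaHsd mice, 2.0–2.5 months old, immunized with ovalbumin-loaded neutral liposomes (10 μg ovalbumin per dose) containing 0.30 μmol adjuvant per dose, plus one booster dose. Serum ovalbumin-specific IgG, IgG1 and IgG2a measured 1 week after the booster. Mean ± SEM of 5 mice.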

Mus musculus [4] = experiment: Immuno-adjuvant activity in NIH/OlaHsd mouse assessed as increase in ovalbumin specific IgG production in sera at 0.15 micromol administered subcutaneously on day 1 and as booster dose on day 21 and 28 with ovalbumin loaded liposomes by ELISA; assay type: functional, organism-based; conditions: dose 0.15 µmol, time 28.0 day
In short: (§2)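 Groups of 5 female NIH/OlaHsd mice, 2.0–2.5 months old, immunized with ovalbumin-loaded liposomes (10 μg ovalbumin per dose) containing 0.15 μmol adjuvant per dose. Liposomes were neutral (PC–cholesterol 7:5), anionic (PC–cholesterol–dicetylphosphate 7:5:1) or mannosylated (PC–cholesterol–mannose-PEG-PA 7:5:0.5). Serum ovalbumin-specific IgG, IgG1 and IgG2a measured 1 week after the second booster. Mean ± SEM.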

MEC1 = experiment: Cytotoxicity against human MEC-1 cells cocultured with human PBMC cells assessed as inhibition of cell proliferation at 1 uM incubated with PBMC cells for 18 hrs followed by co-incubation with MEC-1 cells for 4 hrs by SYTOX blue staining based flow cytometric analysis; assay type: functional
In short: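 Effector cells are freshly Ficoll-isolated human PBMCs, 4 × 10^5 per well, pretreated 18 h with compound or 0.1% DMSO. CFSE-labelled K562 or MEC1 targets, 1 × 10^4 per well, are then added at 40:1 effector:target ratio and co-incubated 4 h at 37 °C. Dead targets are CFSE+/Sytox blue+ by flow cytometry. Results are relative to vehicle. Duplicates; three (MEC1) or four (K562) independent experiments. One-way ANOVA with Dunnett.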

Mus musculus [5] = experiment: Immuno-adjuvant activity in NIH/OlaHsd mouse assessed as increase in ovalbumin specific […] associated IgG2a production in sera at 0.15 micromol administered subcutaneously on day 1 and as booster dose on day 21 and 28 with ovalbumin loaded liposomes by ELISA; assay type: functional, organism-based; conditions: dose 0.15 µmol, time 28.0 day; in short: as §2
BMDC = experiment: Induction of mouse BMDC-mediated ovalbumin specific CD4+ T cell activation assessed as increase in CD25 expression at 10 uM incubated for 72 hrs by CFSE staining based flow cytometric analysis; assay type: functional
In short: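 BMDCs from C57BL/6 mouse tibia (7 days in GM-CSF 20 ng/mL, >90% CD11c+) pulsed 18 h with compound (1 or 10 μM) plus ovalbumin 50 μg/mL, then washed. They were cocultured 72 h with CFSE-labelled naive OT-II CD4+ T cells. CD25+/CFSE-low fraction of live Thy1.2+CD4+ cells read by flow cytometry; supernatant cytokines also measured. Duplicates of two independent experiments.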

PBMC [6] = experiment: Immunostimulatory activity in human PBMC cells assessed as increase in TNF-alpha production at 2 uM incubated for 18 hrs by flow cytometry analysis; assay type: functional, cell-based; in short: as §1

## CCCCCCCCCCCCCCCCCC(=O)Oc1ccc(/C=C/C(=O)NCC(=O)N[C@H](C(=O)N[C@H](CCC(=O)OCC)C(=O)OCC)C(C)C)cc1OC
PBMC [1]
  Activity: Active
PBMC [2]
  Activity: Active
Mus musculus [3]
  Activity: Active
Mus musculus [4]
  Activity: Active
MEC1
  Activity: inactive
Mus musculus [5]
  Activity: Active
BMDC
  Activity: Active
PBMC [6]
  Activity: inactive
